From ChEMBL document CHEMBL1125087, “Synthesis and biological activity of new HMG-CoA reductase inhibitors. 1. Lactones of pyridine- and pyrimidine-substituted 3,5-dihydroxy-6-heptenoic (-heptanoic) acids” (J Med Chem, 1990)
Values belong to the molecule of their own block, whether it stands above or below them.

How the values were obtained:
[1] = target: T1, 3-hydroxy-3-methylglutaryl-coenzyme A reductase (Rattus norvegicus, UniProt P51639); assay: In vitro inhibition of rat liver HMG-CoA reductase
T1 sequence (P51639 whole entry): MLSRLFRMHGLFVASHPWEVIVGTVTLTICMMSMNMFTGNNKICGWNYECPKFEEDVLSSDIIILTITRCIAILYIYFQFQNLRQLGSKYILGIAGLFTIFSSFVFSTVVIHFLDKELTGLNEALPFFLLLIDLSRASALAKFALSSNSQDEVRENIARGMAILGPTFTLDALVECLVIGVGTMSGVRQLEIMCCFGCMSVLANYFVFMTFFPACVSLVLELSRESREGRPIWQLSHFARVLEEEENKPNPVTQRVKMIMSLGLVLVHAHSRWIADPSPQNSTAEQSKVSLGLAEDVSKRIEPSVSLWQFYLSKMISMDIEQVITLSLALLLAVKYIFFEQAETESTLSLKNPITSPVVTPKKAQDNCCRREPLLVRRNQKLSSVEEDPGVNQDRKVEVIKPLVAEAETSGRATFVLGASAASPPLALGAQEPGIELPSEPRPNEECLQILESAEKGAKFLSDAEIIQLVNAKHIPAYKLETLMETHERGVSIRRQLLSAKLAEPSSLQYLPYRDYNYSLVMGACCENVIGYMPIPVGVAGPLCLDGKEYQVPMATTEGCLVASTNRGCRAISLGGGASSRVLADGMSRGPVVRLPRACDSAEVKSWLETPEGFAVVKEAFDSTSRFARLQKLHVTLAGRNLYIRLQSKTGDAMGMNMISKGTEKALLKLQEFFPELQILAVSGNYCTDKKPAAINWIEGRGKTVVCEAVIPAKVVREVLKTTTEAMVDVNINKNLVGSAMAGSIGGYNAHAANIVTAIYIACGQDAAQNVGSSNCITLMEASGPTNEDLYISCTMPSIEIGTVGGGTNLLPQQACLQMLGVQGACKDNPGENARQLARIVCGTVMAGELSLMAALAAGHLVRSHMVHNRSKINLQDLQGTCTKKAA
Method in brief: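 Partially purified soluble HMG-CoA reductase from rat liver microsomes. Medium: 6 mM Tris, 2.5 mM EDTA, 2.5 mM DTT, 50 mM NADP, 50 mM glucose 6-phosphate, glucose-6-phosphate dehydrogenase, and 0.91 mM HMG-CoA with [14C]HMG-CoA. Lactones were opened with 1 equiv KOH to potassium dihydroxy carboxylates and tested at multiple concentrations. Incubated at 37 °C for 20 min, then stopped with HClO4. Run in triplicate; IC50 read from a %-inhibition-versus-concentration plot.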

[2] = target: T2, 3-hydroxy-3-methylglutaryl-coenzyme A reductase (Homo sapiens) (UniProt P04035); assay: Relative inhibition of HMG-CoA reductase compared to Mevinolin.
T2 sequence (whole entry): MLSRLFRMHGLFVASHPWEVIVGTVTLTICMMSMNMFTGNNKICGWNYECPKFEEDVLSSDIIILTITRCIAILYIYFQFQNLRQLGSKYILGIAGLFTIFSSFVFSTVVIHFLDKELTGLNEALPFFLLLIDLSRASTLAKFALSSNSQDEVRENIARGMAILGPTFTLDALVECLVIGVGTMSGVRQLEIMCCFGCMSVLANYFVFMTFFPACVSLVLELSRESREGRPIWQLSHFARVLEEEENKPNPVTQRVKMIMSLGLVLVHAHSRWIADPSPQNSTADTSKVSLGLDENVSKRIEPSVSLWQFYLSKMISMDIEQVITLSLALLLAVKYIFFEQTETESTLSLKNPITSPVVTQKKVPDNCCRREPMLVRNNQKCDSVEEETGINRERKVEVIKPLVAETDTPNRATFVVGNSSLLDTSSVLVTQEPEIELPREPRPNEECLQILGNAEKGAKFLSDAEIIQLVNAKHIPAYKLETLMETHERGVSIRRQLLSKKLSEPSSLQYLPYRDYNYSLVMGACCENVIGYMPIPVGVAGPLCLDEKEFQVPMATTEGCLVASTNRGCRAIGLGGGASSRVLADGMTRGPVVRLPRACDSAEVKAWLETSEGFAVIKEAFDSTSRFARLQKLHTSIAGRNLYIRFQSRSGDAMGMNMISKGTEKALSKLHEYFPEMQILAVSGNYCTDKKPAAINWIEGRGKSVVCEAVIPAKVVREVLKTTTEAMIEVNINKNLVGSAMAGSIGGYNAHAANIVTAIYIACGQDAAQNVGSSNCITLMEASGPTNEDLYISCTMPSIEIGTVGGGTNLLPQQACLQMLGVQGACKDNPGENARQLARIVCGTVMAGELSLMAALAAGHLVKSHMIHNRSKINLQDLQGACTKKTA

[3] = target: T3, 3-hydroxy-3-methylglutaryl-coenzyme A reductase (Homo sapiens, UniProt P04035); assay: Inhibition of cellular HMG-CoA reductase in cultures of human HEP G2 cells, determined by decreased incorporation of sodium [14C]acetate into cholesterol.; type: cell-based, HepG2
T3 sequence (P04035 whole entry): T2 sequence (whole entry)
Method in brief: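 They were preincubated for 1 h with compound at three concentrations, or with solvent as control, then labeled with [14C]sodium acetate for 3 h. [3H]cholesterol served as internal standard. Cells were saponified, lipids extracted with chloroform/methanol 2:1, and cholesterol isolated by TLC. IC50 came from the treated/control [14C]cholesterol ratio plotted against concentration.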

SMILES: CCc1nc(-c2ccccc2)cc(-c2ccc(F)cc2)c1CCC1C[C@@H](O)CC(=O)O1 (some centres undefined)
IC50 [1]: 3 nM

SMILES: Cc1nc(-c2ccccc2)cc(-c2ccc(F)cc2)c1/C=C\[C@@H]1C[C@@H](O)CC(=O)O1
IC50 [1]: 100 nM
Relative potency [2]: 0.08
IC50 [3]: 5000 nM

SMILES: O=C1C[C@H](O)C[C@@H](/C=C/c2c(-c3ccc(F)cc3)cc(-c3ccccc3)nc2C2CCCCC2)O1
IC50 [1]: 30 nM
Relative potency [2]: > 0.01
IC50 [3]: > 5000 nM

SMILES: CC(C)(C)c1nc(-c2ccccc2)cc(-c2ccc(F)cc2)c1/C=C/[C@@H]1C[C@@H](O)CC(=O)O1
IC50 [1]: 18 nM

SMILES: Cc1nc(C)c(/C=C/[C@@H]2C[C@@H](O)CC(=O)O2)c(-c2ccc(F)cc2)n1
IC50 [1]: 500 nM

SMILES: Cc1nc(-c2ccccc2)cc(-c2ccc(F)cc2)c1/C=C/[C@@H]1C[C@@H](O)CC(=O)O1
IC50 [1]: 38 nM
Relative potency [2]: 0.56
IC50 [3]: 90 nM

SMILES: Cc1nc(C)c(/C=C/[C@@H]2C[C@@H](O)CC(=O)O2)c(-c2ccc(Cl)cc2)n1
IC50 [1]: 600 nM

SMILES: Cc1nc(C)c(/C=C\[C@@H]2C[C@@H](O)CC(=O)O2)c(-c2ccc(Cl)cc2)n1
IC50 [1]: > 1000 nM

SMILES: CCc1nc(-c2ccccc2)cc(-c2ccc(F)cc2)c1/C=C/[C@@H]1C[C@@H](O)CC(=O)O1
IC50 [1]: 40 nM

SMILES: CC(C)c1nc(-c2ccccc2)cc(-c2ccc(F)cc2)c1CCC1C[C@@H](O)CC(=O)O1 (some centres undefined)
IC50 [1]: 19 nM
Relative potency [2]: 0.14
IC50 [3]: 370 nM

SMILES: CC(C)c1nc(C2CCCCC2)cc(-c2ccc(F)cc2)c1/C=C/[C@@H]1C[C@@H](O)CC(=O)O1
IC50 [1]: 4 nM
Relative potency [2]: 5.26
IC50 [3]: 9.5 nM

SMILES: CC[C@H](C)C(=O)O[C@H]1C[C@@H](C)C=C2C=C[C@H](C)[C@H](CC[C@@H]3C[C@@H](O)CC(=O)O3)[C@H]21 [LOVASTATIN]
IC50 [1]: 8 nM

SMILES: Cc1nc(C)c(CCC2C[C@@H](O)CC(=O)O2)c(-c2ccc(F)cc2)n1 (some centres undefined)
IC50 [1]: 1000 nM

SMILES: CC(C)c1cc(-c2ccccc2)nc(-c2ccc(F)cc2)c1/C=C/[C@@H]1C[C@@H](O)CC(=O)O1
IC50 [1]: 4 nM
Relative potency [2]: 5
IC50 [3]: 10 nM

SMILES: Cc1cc(-c2ccc(Cl)cc2)c(/C=C/[C@@H]2C[C@@H](O)CC(=O)O2)c(C)n1
IC50 [1]: 94 nM

SMILES: CC(C)c1nc(-c2ccccc2)nc(-c2ccc(F)cc2)c1/C=C/[C@@H]1C[C@@H](O)CC(=O)O1
IC50 [1]: 3 nM
Relative potency [2]: 10
IC50 [3]: 5 nM

SMILES: CC(C)c1nc(C2CCCCC2)nc(-c2ccc(F)cc2)c1/C=C/[C@@H]1C[C@@H](O)CC(=O)O1
IC50 [1]: 1 nM
Relative potency [2]: 1.92
IC50 [3]: 26 nM

The remaining lines, values ahead:

IC50 [1]: > 1000 nM
SMILES: Cc1cc(-c2ccc(F)cc2)c(/C=C\[C@@H]2C[C@@H](O)CC(=O)O2)c(C)n1

IC50 [1]: 36 nM
SMILES: CC(C)c1nc(-c2ccccc2)cc(-c2ccc(C(F)(F)F)cc2)c1/C=C/[C@@H]1C[C@@H](O)CC(=O)O1

IC50 [1]: 3 nM
Relative potency [2]: 10
IC50 [3]: 5 nM
SMILES: CC(C)c1nc(-c2ccccc2)cc(-c2ccc(F)cc2)c1/C=C/[C@@H]1C[C@@H](O)CC(=O)O1 [GLENVASTATIN]

IC50 [1]: 5 nM
Relative potency [2]: 2.5
IC50 [3]: 20 nM
SMILES: Cc1ccc(C)c(-c2cc(-c3ccc(F)cc3)c(/C=C/[C@@H]3C[C@@H](O)CC(=O)O3)c(C(C)C)n2)c1

IC50 [1]: 260 nM
Relative potency [2]: 0.03
IC50 [3]: 2000 nM
SMILES: Cc1cc(-c2ccc(F)cc2)c(/C=C/[C@@H]2C[C@@H](O)CC(=O)O2)c(C)n1

IC50 [1]: 3 nM
Relative potency [2]: 10.4
IC50 [3]: 4.8 nM
SMILES: CC(C)c1nc(-c2ccc(F)cc2)c(/C=C/[C@@H]2C[C@@H](O)CC(=O)O2)c(C(C)C)n1

IC50 [1]: 8 nM
SMILES: Cc1cc(C)cc(-c2cc(-c3ccc(F)cc3)c(/C=C/[C@@H]3C[C@@H](O)CC(=O)O3)c(C(C)C)n2)c1

IC50 [1]: 3 nM
SMILES: CC(C)c1cc(-c2ccc(F)cc2)c(/C=C/[C@@H]2C[C@@H](O)CC(=O)O2)c(C(C)C)n1

IC50 [1]: 2 nM
Relative potency [2]: 6.67
IC50 [3]: 7.5 nM
SMILES: CC(C)c1nc(-c2ccc(F)cc2)cc(-c2ccc(F)cc2)c1/C=C/[C@@H]1C[C@@H](O)CC(=O)O1

IC50 [1]: 1 nM
Relative potency [2]: 2.5
IC50 [3]: 20 nM
SMILES: CC(C)c1nc(C(C)(C)C)cc(-c2ccc(F)cc2)c1/C=C/[C@@H]1C[C@@H](O)CC(=O)O1

IC50 [1]: 13 nM
Relative potency [2]: 0.33
IC50 [3]: 150 nM
SMILES: COc1ccc(-c2cc(-c3ccccc3)nc(C(C)C)c2/C=C/[C@@H]2C[C@@H](O)CC(=O)O2)cc1

IC50 [1]: 9 nM
Relative potency [2]: 1
IC50 [3]: 50 nM
SMILES: Cc1cc(-c2ccc(F)cc2)c(/C=C/[C@@H]2C[C@@H](O)CC(=O)O2)c(C(C)C)n1

IC50 [1]: 1 nM
Relative potency [2]: 2.78
IC50 [3]: 18 nM
SMILES: CC(C)c1nc(-c2ccc(F)cc2)nc(-c2ccc(F)cc2)c1/C=C/[C@@H]1C[C@@H](O)CC(=O)O1
